# Measured values from different studies.
# Cell line: Vero
# Effect on: cell growth or viability
SMILES,assay,conditions,CC50
Cc1ccc(NCc2ccc(Oc3ccccn3)cc2)cc1,MTT,72 h,> 300 µM
N#Cc1c(-c2ccc(Cl)cc2)nc2n(c1=O)NC(c1ccccc1O)N2C(Cc1c[nH]c2ccccc12)C(=O)O (stereo not drawn),MTT,72 h,250 µg/mL
Brc1ccc(NCc2ccc(Oc3ccccn3)cc2)cc1,MTT,72 h,> 300 µM
O=C(Nc1ccc(Cl)c(C(F)(F)F)c1)c1ccccc1O,MTT,72 h,< 10 µg/mL
CC1(C)OB(CC2c3ccccc3C(=O)N2C2CCCCC2)OC1(C)C (stereo not drawn),,,175 µM
COC(=O)N[C@H](C(=O)N1C[C@H](N=[N+]=[N-])C[C@H]1c1ncc(-c2ccc(-c3ccc(-c4cnc([C@@H]5C[C@@H](N=[N+]=[N-])CN5C(=O)[C@@H](NC(=O)OC)C(C)C)[nH]4)cc3)cc2)[nH]1)C(C)C,,,> 100 µM
O=C(Nc1ccc(F)c(F)c1)c1cc(Cl)ccc1O,MTT,72 h,< 5 µg/mL
Cc1cccc(NCc2ccc(Oc3ccccn3)cc2)c1,MTT,72 h,> 300 µM
O=C(Nc1ccc(Br)cc1)c1cc(Cl)ccc1O,MTT,72 h,10 µg/mL
CC(=O)C1=C(C)N2NC(C)(c3ccccc3O)N(C(Cc3c[nH]c4ccccc34)C(=O)O)C2=NC1c1ccc(Cl)cc1 (stereo not drawn),MTT,72 h,500 µg/mL
COC(=O)N[C@@H](C[S+]([O-])Cc1ccccc1)C(=O)N1CCC[C@H]1c1ncc(-c2ccc(-c3ccc(-c4cnc([C@@H]5CCCN5C(=O)[C@@H](NC(=O)OC)C(C)C)[nH]4)cc3)cc2)[nH]1 (stereo partly drawn),,,4 µM
Cc1cn([C@H]2C[C@H](N=[N+]=[N-])[C@@H](CO)O2)c(=O)[nH]c1=O,,,51 µM
CC(=O)C1=C(C)N2NC(c3ccccc3O)N(C(Cc3c[nH]c4ccccc34)C(=O)O)C2=NC1c1ccc(Cl)cc1 (stereo not drawn),MTT,72 h,250 µg/mL
O=C(Nc1ccc(F)c(Cl)c1)c1cc(Cl)ccc1O,MTT,72 h,< 5 µg/mL
COc1ccc(NCc2ccc(Oc3ccccn3)cc2)cc1,MTT,72 h,> 300 µM
O=C(Nc1cccc(C(F)(F)F)c1)c1cc(Cl)ccc1O,MTT,72 h,< 5 µg/mL
Cc1ccccc1NCc1ccc(Oc2ccccn2)cc1,MTT,72 h,> 300 µM
COc1ccc(CN2C(=O)c3ccccc3C2CB2OC(C)(C)C(C)(C)O2)cc1 (stereo not drawn),,,2.3 µM
Fc1ccccc1NCc1ccc(Oc2ccccn2)cc1,MTT,72 h,> 300 µM
CCOC(=O)C1=C(C)N2NC(c3ccccc3O)N(C(Cc3c[nH]c4ccccc34)C(=O)O)C2=NC1c1ccc(Cl)cc1 (stereo not drawn),MTT,72 h,250 µg/mL
O=C1C(O)=C([C@H]2CC[C@H](c3ccc(Cl)cc3)CC2)C(=O)c2ccccc21,,,9.5 µM
